Structures can show the parent of a compound that is named as a salt. Where two headings read alike, the source gives them in different places.
How the values were obtained:
[1] = target: LPA1 receptor (Cricetulus griseus, UniProt G3HUC7); format: cell-based, Chinese hamster; details: CHOK1/Gα15/GCaMP6s-CAAX
[2] = target: CaV3.2 (Homo sapiens, UniProt O95180); format: cell-based; details: GCaMP6s-CAAX FLIPR, CRC, EC10 KCl
How it was run: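 Inducible HEK293 CaV3.2/Kir2.3/GCaMP6s-CAAX cells, with no antibiotics in assay plates. Doxycycline (1 μg/mL) induction, 16k/well, 2 days at 37 °C, then ~60 min at room temperature in buffer of 133 mM NaCl, 10 HEPES, 10 glucose, 4 KCl, 1 CaCl2, pH 7.3. […] Peak response over baseline after each addition.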

[3] = target: CaV3.1 (Homo sapiens, UniProt O43497); format: cell-based; details: GCaMP6s-CAAX FLIPR, CRC, low CaCl2
How it was run: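 HEK293 cells co-expressing CaV3.1, Kir2.3 and GCaMP6s-CAAX in DMEM/F-12 GlutaMAX + 10% FBS + 1.25 μg/mL puromycin. Induced with 1 μg/mL doxycycline, seeded at 16k/well on poly-D-lysine and grown 2 days at 37 °C. Equilibrated ~60 min at room temperature in the dark in buffer (133 mM NaCl, 10 HEPES, 10 glucose, 4 KCl, 1 CaCl2, pH 7.3). Stimulated with 1.5 mM (low) or 5.0 mM (high) CaCl2 on FLIPR Tetra at room temperature; peak over baseline used.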

[4] = target: CaV3.3 (Homo sapiens, UniProt Q9P0X4); experiment: cell-based; format: cell-based; details: for potentiator activity at CaV3.3: GCaMP6s-CAAX FLIPR, CRC, EC10 KCl
[5] = target: C3a receptor (Cricetulus griseus, UniProt A0A061I1T5); format: cell-based, Chinese hamster; details: read-out: EC50, increase in fluorescence (C3a receptor); CHOK1/Gα15/GCaMP6s-CAAX
How it was run: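 CHOK1-Gα15 cells stably expressing GCaMP6s-CAAX, kept in F-12K + 10% FBS with hygromycin (100 μg/mL) and G-418 (700 μg/mL). Seeded at 16k/well and grown 2 days at 37 °C. Buffer was HBSS + 20 mM HEPES + 0.1% fatty-acid-free BSA, pH 7.3; 30 min at 37 °C in the dark. FLIPR Tetra at 37 °C: ex 470-495/em 515-575 nm, 1 Hz, two additions. Agonist was hC3a; antagonist mode used 20 nM hC3a. Peak over baseline, scaled from buffer (0%) to saturating agonist (100%). Four replicates, two experiments.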

Chain of CaV3.3 (Q9P0X4 whole entry): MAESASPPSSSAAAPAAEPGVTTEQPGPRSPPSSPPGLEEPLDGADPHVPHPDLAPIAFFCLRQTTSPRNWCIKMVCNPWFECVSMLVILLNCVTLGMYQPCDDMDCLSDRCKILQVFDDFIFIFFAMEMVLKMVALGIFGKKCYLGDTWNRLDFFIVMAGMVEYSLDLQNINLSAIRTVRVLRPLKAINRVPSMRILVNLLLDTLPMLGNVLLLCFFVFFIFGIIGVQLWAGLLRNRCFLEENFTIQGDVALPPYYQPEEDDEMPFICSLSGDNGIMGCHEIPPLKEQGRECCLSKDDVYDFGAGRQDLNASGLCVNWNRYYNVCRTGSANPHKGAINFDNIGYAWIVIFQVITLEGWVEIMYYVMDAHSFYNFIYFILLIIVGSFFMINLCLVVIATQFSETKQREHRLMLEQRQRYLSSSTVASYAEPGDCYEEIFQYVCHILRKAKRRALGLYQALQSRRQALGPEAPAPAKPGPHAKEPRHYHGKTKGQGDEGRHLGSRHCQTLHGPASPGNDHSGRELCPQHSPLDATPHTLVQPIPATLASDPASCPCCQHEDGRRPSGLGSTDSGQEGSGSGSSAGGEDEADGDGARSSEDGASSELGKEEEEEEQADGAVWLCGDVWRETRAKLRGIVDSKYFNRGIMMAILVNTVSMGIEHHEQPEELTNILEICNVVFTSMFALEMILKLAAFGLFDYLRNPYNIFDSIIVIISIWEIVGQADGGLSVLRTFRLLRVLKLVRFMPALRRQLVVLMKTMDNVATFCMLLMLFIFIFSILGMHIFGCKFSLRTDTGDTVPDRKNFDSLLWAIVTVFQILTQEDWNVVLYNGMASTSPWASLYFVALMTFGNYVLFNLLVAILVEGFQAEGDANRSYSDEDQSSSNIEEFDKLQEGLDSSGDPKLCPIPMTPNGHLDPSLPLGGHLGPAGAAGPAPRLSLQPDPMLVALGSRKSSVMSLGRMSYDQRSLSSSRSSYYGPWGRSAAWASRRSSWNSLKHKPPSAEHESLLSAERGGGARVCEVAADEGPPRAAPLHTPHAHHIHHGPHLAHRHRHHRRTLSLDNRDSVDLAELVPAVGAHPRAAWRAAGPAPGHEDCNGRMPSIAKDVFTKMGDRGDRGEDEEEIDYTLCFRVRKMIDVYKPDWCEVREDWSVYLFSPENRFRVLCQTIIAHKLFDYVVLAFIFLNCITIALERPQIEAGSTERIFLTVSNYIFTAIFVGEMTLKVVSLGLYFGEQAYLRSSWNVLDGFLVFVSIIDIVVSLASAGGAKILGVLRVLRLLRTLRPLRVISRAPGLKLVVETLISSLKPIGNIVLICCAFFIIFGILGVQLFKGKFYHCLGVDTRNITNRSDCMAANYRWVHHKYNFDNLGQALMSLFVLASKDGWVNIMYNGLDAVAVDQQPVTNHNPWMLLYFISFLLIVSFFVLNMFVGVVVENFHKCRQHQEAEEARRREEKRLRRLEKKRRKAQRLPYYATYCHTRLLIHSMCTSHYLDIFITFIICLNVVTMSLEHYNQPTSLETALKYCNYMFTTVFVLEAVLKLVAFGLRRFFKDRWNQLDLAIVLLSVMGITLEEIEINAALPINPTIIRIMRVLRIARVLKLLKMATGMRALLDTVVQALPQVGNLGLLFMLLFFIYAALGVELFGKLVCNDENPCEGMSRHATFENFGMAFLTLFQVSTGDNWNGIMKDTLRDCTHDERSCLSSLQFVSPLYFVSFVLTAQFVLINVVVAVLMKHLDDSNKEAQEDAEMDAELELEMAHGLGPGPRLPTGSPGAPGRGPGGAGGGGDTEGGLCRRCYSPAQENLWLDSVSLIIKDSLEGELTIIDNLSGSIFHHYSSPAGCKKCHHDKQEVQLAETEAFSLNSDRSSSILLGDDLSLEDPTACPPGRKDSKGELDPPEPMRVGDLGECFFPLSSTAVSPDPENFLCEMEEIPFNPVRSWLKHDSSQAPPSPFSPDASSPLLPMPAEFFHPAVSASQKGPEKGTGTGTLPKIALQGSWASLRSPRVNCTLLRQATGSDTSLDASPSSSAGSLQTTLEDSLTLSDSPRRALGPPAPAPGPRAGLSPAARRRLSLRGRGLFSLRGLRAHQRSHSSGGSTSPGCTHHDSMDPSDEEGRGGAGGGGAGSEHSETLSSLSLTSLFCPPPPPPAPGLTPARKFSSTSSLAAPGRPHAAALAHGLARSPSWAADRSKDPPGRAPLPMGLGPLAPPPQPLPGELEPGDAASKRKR
Chain of LPA1 receptor (G3HUC7 1-364): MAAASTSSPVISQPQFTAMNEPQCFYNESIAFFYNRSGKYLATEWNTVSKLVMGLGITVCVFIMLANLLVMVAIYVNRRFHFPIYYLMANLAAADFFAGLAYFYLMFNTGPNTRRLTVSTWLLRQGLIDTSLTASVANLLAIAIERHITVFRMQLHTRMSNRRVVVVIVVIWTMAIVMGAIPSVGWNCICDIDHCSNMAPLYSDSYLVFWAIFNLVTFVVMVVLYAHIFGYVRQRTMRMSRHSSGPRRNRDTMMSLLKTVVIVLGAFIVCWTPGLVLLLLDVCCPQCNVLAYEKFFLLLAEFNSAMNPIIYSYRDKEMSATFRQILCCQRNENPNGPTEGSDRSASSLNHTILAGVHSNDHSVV
Chain of CaV3.2 (O95180 whole entry): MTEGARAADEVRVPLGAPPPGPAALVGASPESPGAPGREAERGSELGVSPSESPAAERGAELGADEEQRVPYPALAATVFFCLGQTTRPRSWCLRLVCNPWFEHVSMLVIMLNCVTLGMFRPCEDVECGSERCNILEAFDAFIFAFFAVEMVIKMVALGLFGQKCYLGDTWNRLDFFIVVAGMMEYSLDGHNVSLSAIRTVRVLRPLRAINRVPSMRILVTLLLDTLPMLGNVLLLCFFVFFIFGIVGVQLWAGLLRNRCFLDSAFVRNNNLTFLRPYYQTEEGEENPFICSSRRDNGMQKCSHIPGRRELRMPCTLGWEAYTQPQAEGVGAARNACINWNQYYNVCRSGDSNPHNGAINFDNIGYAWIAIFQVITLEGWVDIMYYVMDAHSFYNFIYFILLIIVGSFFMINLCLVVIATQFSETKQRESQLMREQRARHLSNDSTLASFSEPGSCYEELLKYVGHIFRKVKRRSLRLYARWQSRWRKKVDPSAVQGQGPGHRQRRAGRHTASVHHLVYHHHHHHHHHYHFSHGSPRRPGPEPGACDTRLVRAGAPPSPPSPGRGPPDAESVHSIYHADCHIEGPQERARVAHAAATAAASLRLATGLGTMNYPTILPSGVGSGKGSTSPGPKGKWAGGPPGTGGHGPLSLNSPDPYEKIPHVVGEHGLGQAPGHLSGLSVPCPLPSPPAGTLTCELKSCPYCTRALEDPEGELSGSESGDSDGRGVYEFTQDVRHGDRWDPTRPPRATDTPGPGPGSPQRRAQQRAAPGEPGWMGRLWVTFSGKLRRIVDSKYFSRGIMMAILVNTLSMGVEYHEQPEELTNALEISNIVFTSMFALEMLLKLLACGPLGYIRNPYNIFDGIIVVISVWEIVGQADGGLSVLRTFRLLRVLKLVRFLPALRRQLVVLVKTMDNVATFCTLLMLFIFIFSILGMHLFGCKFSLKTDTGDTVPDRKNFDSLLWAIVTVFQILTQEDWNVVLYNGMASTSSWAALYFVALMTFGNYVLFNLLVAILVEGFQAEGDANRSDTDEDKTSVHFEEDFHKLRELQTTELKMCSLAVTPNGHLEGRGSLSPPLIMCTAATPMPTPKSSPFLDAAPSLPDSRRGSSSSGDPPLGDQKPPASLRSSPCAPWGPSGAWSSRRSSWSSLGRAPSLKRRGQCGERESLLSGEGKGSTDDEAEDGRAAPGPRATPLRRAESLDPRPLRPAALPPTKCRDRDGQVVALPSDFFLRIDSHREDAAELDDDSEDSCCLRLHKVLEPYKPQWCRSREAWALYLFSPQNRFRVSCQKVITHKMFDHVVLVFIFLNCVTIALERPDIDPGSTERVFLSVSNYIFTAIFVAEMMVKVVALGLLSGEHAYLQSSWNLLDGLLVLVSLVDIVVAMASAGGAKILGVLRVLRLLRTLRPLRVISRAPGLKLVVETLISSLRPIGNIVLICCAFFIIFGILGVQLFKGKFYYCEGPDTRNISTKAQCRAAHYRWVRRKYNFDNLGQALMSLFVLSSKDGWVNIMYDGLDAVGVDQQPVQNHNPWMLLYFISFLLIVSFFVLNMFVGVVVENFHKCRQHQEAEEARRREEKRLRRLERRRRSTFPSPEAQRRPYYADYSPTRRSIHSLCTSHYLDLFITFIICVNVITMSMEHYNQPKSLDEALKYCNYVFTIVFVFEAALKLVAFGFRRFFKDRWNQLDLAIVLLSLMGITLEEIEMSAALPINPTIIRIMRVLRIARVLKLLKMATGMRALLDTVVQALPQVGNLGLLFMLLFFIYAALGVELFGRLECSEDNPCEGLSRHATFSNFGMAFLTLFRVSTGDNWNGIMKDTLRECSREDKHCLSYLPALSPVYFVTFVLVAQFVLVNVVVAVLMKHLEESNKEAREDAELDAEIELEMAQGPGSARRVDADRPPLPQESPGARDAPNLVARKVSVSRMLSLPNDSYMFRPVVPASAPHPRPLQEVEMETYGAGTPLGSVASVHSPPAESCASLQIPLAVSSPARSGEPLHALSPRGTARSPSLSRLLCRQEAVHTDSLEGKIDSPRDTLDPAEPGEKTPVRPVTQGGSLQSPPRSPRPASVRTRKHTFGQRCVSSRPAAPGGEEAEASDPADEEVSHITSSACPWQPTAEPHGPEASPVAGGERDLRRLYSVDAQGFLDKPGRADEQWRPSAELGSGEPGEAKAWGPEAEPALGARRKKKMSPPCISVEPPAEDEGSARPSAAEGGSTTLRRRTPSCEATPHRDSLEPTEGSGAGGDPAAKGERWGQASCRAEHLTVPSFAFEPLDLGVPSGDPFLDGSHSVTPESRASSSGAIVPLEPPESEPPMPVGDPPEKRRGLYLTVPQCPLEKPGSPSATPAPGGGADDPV

Compound: Cc1noc(-c2ccc(-c3ccc(CC(=O)O)cc3)cc2)c1NC(=O)O[C@H](C)c1ccccc1 [AM095]
- IC50 ([1]; read-out: IC50, block of LPA1-mediated signal, EC80 agonist): 240 ± 20 nM

Compound: CCOC(=O)C1=C(N2CCCCC2)C2(CC1=O)C(=O)N=C1C(C)=CC=CN12 (centres unmarked) [SAK3]
- potentiator activity at CaV3.2 [2]: neither SAK3 (Figure 3D) nor ST-101 (Supporting Information Figure S3) displayed potentiator activity
- potentiator activity at CaV3.1 [3]: neither SAK3 (Figure 3D) nor ST-101 (Supporting Information Figure S3) displayed potentiator activity
- potentiator activity at CaV3.3 [4]: neither SAK3 (Figure 3D) nor ST-101 (Supporting Information Figure S3) displayed potentiator activity

Compound: O=C1N=C2C=CC=CN2C12Cc1ccccc1C2 [ST-101]
- potentiator activity at CaV3.2 [2]: neither SAK3 (Figure 3D) nor ST-101 (Supporting Information Figure S3) displayed potentiator activity
- potentiator activity at CaV3.1 [3]: neither SAK3 (Figure 3D) nor ST-101 (Supporting Information Figure S3) displayed potentiator activity
- potentiator activity at CaV3.3 [4]: neither SAK3 (Figure 3D) nor ST-101 (Supporting Information Figure S3) displayed potentiator activity

Compound: CC1=C(C(=O)OC(C)C)C(c2cccc([N+](=O)[O-])c2)C(C(=O)OC2CN(C(c3ccccc3)c3ccccc3)C2)=C(N)N1 (centres unmarked) [azelnidipine]
- IC50 [4]: 26000 nM

Compound: Fc1ccc(C(c2ccc(F)cc2)N2CCN(C/C=C/c3ccccc3)CC2)cc1 [flunarizine dihydrochloride]
- IC50 [4]: 1200 nM

Compound: CCOC(=O)Nc1ccc(NCc2ccc(F)cc2)nc1N [flupirtine maleate]
- IC50 [4]: 3500 nM

Compound: COC(=O)C1=C(C)NC(C)=C(C(=O)OC(C)(C)CN(C)CCC(c2ccccc2)c2ccccc2)C1c1cccc([N+](=O)[O-])c1 (centres unmarked) [lercanidipine hydrochloride]
- IC50 [4]: 410 nM

Compound: CN(C)C(=O)C(CCN1CCC(O)(c2ccc(Cl)cc2)CC1)(c1ccccc1)c1ccccc1 [loperamide hydrochloride]
- IC50 [4]: 1300 nM

Compound: CC(C)c1ccc(CC(=O)N[C@H](C)c2ccc(OCC(F)(F)F)cn2)cc1 [mk-8998]
- IC50 [4]: 37 nM

Compound: COC(=O)C1=C(C)NC(C)=C(C(=O)OCCN(C)Cc2ccccc2)C1c1cccc([N+](=O)[O-])c1 (centres unmarked) [nicardipine hydrochloride]
- IC50 [4]: 2100 nM

Compound: CCOC(=O)C1=C(C)NC(C)=C(C(=O)OC)C1c1cccc([N+](=O)[O-])c1 (centres unmarked) [nitrendipine]
- IC50 [4]: 18000 nM

Compound: CCOC(=O)Nc1ccc(NCc2ccc(F)cc2)cc1N [retigabine]
- IC50 [4]: 9400 nM

Compound: C[C@@H](NC(=O)Cc1ccc(C2CC2)cc1)c1ccc(OCC(F)(F)F)cn1 [tta-a2]
- effect on KCl-induced CaV3.3-dependent fluorescence signal [4]: blocked
- IC50 ([4]; read-out: IC50 against CaV3.3): 53 nM

Compound: human C3a [hC3a]
- EC50 [5]: 4.5 ± 0.5 nM

Compound: lysoPA18:1
- EC50 ([1]; read-out: EC50, increase in fluorescence (LPA1 receptor agonist)): 1010 ± 190 nM

Reference: paper PMC8923061 (ACS Pharmacology & Translational Science, 2022)
